Screens from PubChem.
SENP7 block: SENP7 protease inhibitors, primary screen, biochemical, luminescence, uHTS; Sentrin-specific protease 7 (Homo sapiens), Q9BQF6; recombinant SENP7, Z-RLRGG-aminoluciferin luminescence, 40 min; 330,000 compounds, 1.5% hits; AID 434973, 2010; inhibition, % at 5 µM;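 active = inhibition above about 50% at the single test dose, limit read from the data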;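 also: plate controls were DMSO with enzyme for no effect and no enzyme buffer wells for full effect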
SENP6 block: SENP6 protease inhibitors, primary screen, biochemical, luminescence, uHTS; Sentrin-specific protease 6 (Homo sapiens), Q9GZR1; Recombinant SENP6 catalytic domain, aminoluciferin luminescence; inhibition, % at 10 µM; 330,000 compounds, 1.8% hits; AID 2599, 2010;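 active = inhibition above about 50% at the single tested dose, limit read from the data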;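 also: plate controls were DMSO wells with enzyme for no effect and DMSO wells lacking enzyme for full effect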
Target sequence (Q9GZR1 628-1112 limits assumed): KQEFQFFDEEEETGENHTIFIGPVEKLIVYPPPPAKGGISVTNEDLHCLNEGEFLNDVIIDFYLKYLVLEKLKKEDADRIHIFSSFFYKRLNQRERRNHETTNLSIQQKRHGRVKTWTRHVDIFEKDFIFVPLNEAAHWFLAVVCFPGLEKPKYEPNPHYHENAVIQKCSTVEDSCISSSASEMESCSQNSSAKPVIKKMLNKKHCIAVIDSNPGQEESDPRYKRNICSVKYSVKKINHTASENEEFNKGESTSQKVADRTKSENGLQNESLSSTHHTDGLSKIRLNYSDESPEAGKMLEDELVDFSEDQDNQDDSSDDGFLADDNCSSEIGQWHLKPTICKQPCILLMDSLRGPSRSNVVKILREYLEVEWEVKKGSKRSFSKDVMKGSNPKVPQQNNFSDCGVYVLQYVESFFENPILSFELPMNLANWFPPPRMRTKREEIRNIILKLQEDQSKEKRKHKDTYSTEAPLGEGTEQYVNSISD
SENP8 block-1: human SENP8 protease inhibitors, primary screen, biochemical, fluorescence, Nedd8 protein substrate, uHTS | 360,000 compounds, 0.64% hits | inhibition, % at 20 µM | AID 602440, 2012 | Sentrin-specific protease 8 (Homo sapiens), Q96LD8 | recombinant SENP8; in the data active = inhibition mostly above about 40%, no sharp cut-off; inactive = mostly below about 27%
SENP8 block-2: SENP8 protease inhibitors, primary screen, biochemical, luminescence. Sentrin-specific protease 8 (Homo sapiens), Q96LD8. purified SENP8, Z-RLRGG-aminoluciferin cleavage. inhibition, % at 10 µM. 330,000 compounds, 1.2% hits. AID 2540, 2010; in the data active = inhibition above about 50%
Apaf-1 inh: inhibitors of human Apaf-1 apoptosome, primary screen, biochemical, DEVD-Rh110 fluorescence, uHTS. Apoptotic protease-activating factor 1 (Homo sapiens), O14727. reconstituted apoptosome caspase-3 activity. inhibition, % at 20 µM. 330,000 compounds, 0.71% hits; active = inhibition of at least 40% at 20 µM;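 also: plate controls were DMSO wells for no effect and DEVD-CHO caspase inhibitor wells for full effect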
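Material: reconstituted apoptosome with Apaf-1, cytochrome c, caspase-9, procaspase-3, dATP; medium: pH 7.5 Hepes buffer with CHAPS, BSA, DTT; also added: cytochrome c and DEVD-Rh110 substrate; timing: 30 min plus 50 min, RT; signal: Rh110 fluorescence intensity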
UBC13 polyUb: UBC13 polyubiquitin chain formation inhibitors, primary screen, biochemical, TR-FRET, uHTS; Ubiquitin-conjugating enzyme E2 N (Homo sapiens), P61088; inhibition, % at 20 µM; 330,000 compounds, 0.47% hits; AID 485273, 2010; in the data active = inhibition above about 45%, passing the limit was not always enough; inconclusive = no clear call, values can overlap the other calls
SENP8 conf: SENP8 protease inhibitors, retest, confirmation, biochemical, luminescence, single concentration; shares compounds with SENP7 block; Recombinant SENP8, Z-RLRGG-aminoluciferin luminescence, 60 min; inhibition, % at 12.5 µM; 6,200 compounds, 40% hits; AID 488912, 2010;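 active = mean inhibition across replicates above about 50%, limit read from the data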
SENP6 confirm: SENP6 protease inhibitors, confirmation, biochemical, luminescence, single concentration; shares compounds with SENP7 block; recombinant SENP6, Z-RLRGG-aminoluciferin luminescence; inhibition, % at 12.5 µM; 6,200 compounds, 58% hits; AID 488915, 2010
SENP7 confirm: SENP7 protease inhibitors, retest, confirmation, biochemical, luminescence, single concentration; shares compounds with SENP7 block; recombinant SENP7, Z-RLRGG-aminoluciferin luminescence, 40 min; inhibition, % at 12.5 µM; 6,200 compounds, 69% hits; AID 488917, 2010
Casp3 SENP sel: caspase-3 protease inhibitors, confirmation, selectivity assay for SENP inhibitor project, biochemical, single concentration; shares compounds with SENP7 block; purified caspase-3, Z-DEVD-aminoluciferin luminescence, 60 min; inhibition, % at 12.5 µM; 6,200 compounds, 60% hits; AID 488918, 2010;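 active = mean inhibition above about 50%, limit read from the data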;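 also: plate controls were enzyme with DMSO for no effect and wells without caspase-3 for full effect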
Target sequence (P42574 28-227 limits assumed): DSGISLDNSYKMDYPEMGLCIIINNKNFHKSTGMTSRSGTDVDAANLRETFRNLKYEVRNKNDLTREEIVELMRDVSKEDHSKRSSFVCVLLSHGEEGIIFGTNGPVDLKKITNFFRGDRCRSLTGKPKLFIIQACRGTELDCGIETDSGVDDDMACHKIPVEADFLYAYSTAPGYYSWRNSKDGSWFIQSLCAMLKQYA
Luc interf: counter-screen for SENP inhibitors: luminescence interference | shares compounds with SENP7 block | Pre-incubated SENP8/Z-RLRGG-aminoluciferin, luciferase luminescence interference | inhibition, % at 12.5 µM | 6,200 compounds, 39% hits | AID 488919;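 active = mean inhibition above about 50% when retested at one dose, limit read from the data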;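 also: plate controls were DMSO wells with completed reaction for no effect and substrate without enzyme for full effect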
* marks the source's active call; other numbers are inactive results; i = inactive; ? = inconclusive; / = no result shown. An excerpt weighted towards active compounds, which were near 3.1% of everything screened.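 The calls were made as follows, unless noted: active = mean inhibition above about 50% in the one-dose retest (limit read from the data); inactive = the rest.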

SMILES	SENP7 block	SENP6 block	SENP8 block-1	SENP8 block-2	Apaf-1 inh	UBC13 polyUb	SENP8 conf	SENP6 confirm	SENP7 confirm	Casp3 SENP sel	Luc interf
Cc1nc2ccc(NC(=O)c3ccc(Cl)c([N+](=O)[O-])c3)cc2s1	-4	-4	0	-11	3	1	/	/	/	/	/
Cc1nc2cc(-c3ccc(Br)cc3)[nH]n2c(=O)c1Cl	27	82*	-3	75*	-17	-1	0	2	3	11	10
NC(c1csc(Nc2ccccn2)n1)C1CCCCC1 (stereo not drawn)	/	/	13	/	/	/	/	/	/	/	/
Cc1cc(N=Nc2ccc(Cl)cc2)cc(CN2CCOCC2)c1O	-8	-8	19	-13	-1	-7	/	/	/	/	/
Cn1c(-c2c(N)n(CCCc3ccccc3)c3nc4ccccc4nc23)nc2ccccc21	/	/	-283	/	/	/	/	/	/	/	/
O=C(Nc1ccc2sccc2c1)c1ccc(Cl)s1	86*	71*	-7	19	3	19	-25	-3	88*	50*	4
Cn1c(=O)c2cc(NC(=O)NCc3ccccc3)ccc2n1Cc1cccc(C(F)(F)F)c1	/	/	i	/	/	/	/	/	/	/	/
O=C1NC[C@H](CCCCN2CCN(Cc3ccccc3)C(=O)C2=O)N(CCc2ccccc2)C1=O	/	/	7	/	/	/	/	/	/	/	/
O=C(/C=C/[C@H]1O[C@@H](n2ccc(=O)[nH]c2=O)[C@H](O)[C@@H]1O)NC(c1ccccc1)c1ccccc1	/	/	26	/	/	/	/	/	/	/	/
C[C@@H]1CN([C@H](C)CO)C(=O)c2cc(Br)cnc2O[C@@H]1CN(C)C(=O)NC1CCCC1	/	/	10	/	/	/	/	/	/	/	/
O=c1c(Cl)c(N2CCCCC2)cnn1-c1nc2ccccc2[nH]1	97*	97*	-11	89*	2	2	96*	96*	102*	98*	6
COCCn1c(C)cc(C(=O)CSc2nc3ccccc3s2)c1C	-8	54*	2	21	6	2	55*	47	80*	43	26
COc1ccc(NC(=O)c2cnn(-c3ccccc3)c2C)cc1OC	41	52*	14	29	5	-2	25	25	64*	63*	46
COc1cccc(NC(=O)Nc2ccccc2C(N)=O)c1	82*	74*	-46	61*	5	3	70*	68*	90*	85*	77*
COc1cc(/C=C2/C(=N)N3C(SC)=NSC3=NC2=O)ccc1OC(=O)c1ccco1	8	53*	8	64*	6	-2	75*	73*	92*	68*	13
Cc1ccsc1/C=N/Nc1nc2ccccc2s1	86*	87*	-173	72*	31	-6	-9	62*	87*	47	58*
CCCCCCC(=O)Nc1ccc(S(=O)(=O)Nc2onc(C)c2C)cc1	-15	-17	5	-11	14	-1	/	/	/	/	/
Clc1ccccc1N/N=C/c1ccc2c(c1)OCO2	74*	96*	0	89*	4	8	98*	99*	102*	91*	89*
O=C(Nc1ccc(Cl)cc1)c1ccc2snnc2c1	-15	4	23	-16	17	-9	/	/	/	/	/
O=C(c1cc([N+](=O)[O-])ccc1N1CCCCC1)N1CCCCC1	5	-2	14	9	-3	-15	/	/	/	/	/
CCOc1ccc(-c2nc(CCl)cs2)cc1	8	52*	-24	28	-1	4	54*	70*	91*	67*	46
COc1cccc(-c2cc(=O)[nH][nH]2)c1	2	-9	-8	-2	24	-7	/	/	/	/	/
C[C@@H](c1ccccc1)N1C[C@@H](COCc2ccccc2)Oc2cc(N3CCC[C@H]3CO)ccc2S1(=O)=O	/	/	-2	/	/	/	/	/	/	/	/
CCOc1ccc2nc(NC(=O)Nc3ccccc3)sc2c1	36	-3	11	-7	1	0	/	/	/	/	/
CCOc1ccc(C(=O)COC(=O)CC)cc1	11	-2	26	-1	1	4	/	/	/	/	/
SMILES	SENP7 block	SENP6 block	SENP8 block-1	SENP8 block-2	Apaf-1 inh	UBC13 polyUb	SENP8 conf	SENP6 confirm	SENP7 confirm	Casp3 SENP sel	Luc interf
O=C(COC(=O)c1ccc(O)cc1)Nc1ccccc1[N+](=O)[O-]	8	57*	22	37	-9	6	46	39	70*	52*	42
Cc1ccc2c(c1)C(N1CCCC1=O)CC(c1ccco1)N2 (stereo not drawn)	-8	94*	-473	95*	16	-9	22	82*	100*	95*	17
c1ccc(COc2ccc(-c3cc4nc(NCCN5CCOCC5)ccn4n3)cc2)cc1	/	/	-471	/	/	/	/	/	/	/	/
COc1ccc([C@H]2CC(=O)C[C@@H](CCn3cc(C)nn3)O2)cc1	/	/	19	/	/	/	/	/	/	/	/
COc1ccc(C(=O)N=c2sc3c(C)ccc(OC)c3n2C)cc1	99*	98*	-405	90*	10	?	-18	1	15	8	25
O=S(=O)(c1ccccc1)N(CC(O)CN1CCOCC1)c1ccccc1 (stereo not drawn)	-9	-12	10	77*	3	-8	11	10	8	-2	-5
NC(CCc1ccccc1)c1csc(Nc2nncc3ccccc23)n1 (stereo not drawn)	/	/	-137	/	/	/	/	/	/	/	/
CCc1nc2ccc(C(=O)NCCNC(C)=O)cn2c1N(CC)CCOC	/	/	1	/	/	/	/	/	/	/	/
Cc1cccc(C)c1-c1ccc(CN2C(CC(C)C)C(=O)N(Cc3cn(CCO)nn3)CCS2(=O)=O)cc1 (stereo not drawn)	/	/	-8	/	/	/	/	/	/	/	/
COc1ccc2nc(-c3cccc(N)c3)[nH]c2c1	82*	77*	-489	58*	-15	7	70*	71*	94*	88*	67*
